Data taken from ChEMBL document CHEMBL1153363, “Structure-activity relationships for a series of quinoline-based compounds active against replicating and nonreplicating Mycobacterium tuberculosis” (J Med Chem, 2009).
In brackets after ≈: the same amount, converted by molar mass.

Legend:
[1] = system: Vero; assay: Cytotoxicity against african green monkey Vero cells after 72 hrs by Cell titer assay; type: cell-based, Chlorocebus sabaeus
Method in brief: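 Vero CCL-81 cells, log phase. Samples from 12.8 mM DMSO stocks in geometric 3-fold dilutions in MEM with 10% FBS, 25 mM HEPES, 0.2% NaHCO₃ and 2 mM glutamine; DMSO ≤1% v/v final. Run in duplicate, 72 h at 37 °C, 5% CO₂. Viability by CellTiter 96 aqueous assay, absorbance 490 nm; IC50 from curve fitting.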

[2] = system: Mycobacterium tuberculosis; assay: Antitubercular activity against replicating form of Mycobacterium tuberculosis H37Rv ATCC 27294 after 7 days by microplate alamar blue assay; type: functional; details: 168 h
Method in brief: (§1)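 12.8 mM DMSO stocks; two-fold dilutions in Middlebrook 7H12 broth, final 128 to 0.5 µM. Inoculum 2 × 10⁵ cfu/mL, 37 °C. On day 7, Tween 80 plus Alamar Blue added; fluorescence read (ex 530/em 590 nm) after 16-24 h more. MIC = lowest concentration giving ≥90% fluorescence drop versus bacteria-only controls; mean of two runs. RMP and INH positive controls.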

[3] = system: Mycobacterium tuberculosis; assay: Antitubercular activity against non replicating persistent form of Mycobacterium tuberculosis H37Rv ATCC 27294 after 10 days by LORA; type: functional; details: 240 h
Method in brief: (§2)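 Recombinant H37Rv (pFCA-luxAB, V. harveyi luciferase, acetamidase promoter), low-oxygen adapted in fermentor, washed in PBS, stored at -80 °C. About 10⁵ cfu/mL of thawed cells exposed to two-fold serial dilutions in 7H12, 10 days anaerobic at 37 °C. Luminescence read after 28 h aerobic recovery (5% CO₂). MIC = lowest concentration preventing recovery (90% reduction versus untreated), read graphically.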

[4] = system: Mycobacterium tuberculosis; assay: Antitubercular activity against Mycobacterium tuberculosis; type: functional; method in brief: as §1
[5] = system: Mycobacterium tuberculosis; assay: Ratio of MIC for non replicating persistent form of Mycobacterium tuberculosis H37Rv ATCC 27294 by LORA to MIC for replicating form of Mycobacterium tuberculosis H37Rv ATCC 27294 by microplate alamar blue assay; type: functional
[6] = system: Mycobacterium tuberculosis; assay: Antitubercular activity against non replicating persistent form of Mycobacterium tuberculosis; type: functional; method in brief: as §2
[7] = system: Mycobacterium tuberculosis; assay: Antitubercular activity against replicating form of Mycobacterium tuberculosis; type: functional; method in brief: as §1
[8] = Chlorocebus sabaeus, Vero, 72 h

Compound	IC50 [1, 8]	MIC [2]	MIC [3]	other results
CO[C@H]1/C=C/O[C@@]2(C)Oc3c(C)c(O)c4c(O)c(c(/C=N/N5CCN(C)CC5)c(O)c4c3C2=O)NC(=O)/C(C)=C\C=C\[C@H](C)[C@H](O)[C@@H](C)[C@@H](O)[C@@H](C)[C@H](OC(C)=O)[C@@H]1C [RIFAMPIN]	127 µM	0.1 µM (≈ 0.0823 µg/mL)	1.9 µM (≈ 1.56 µg/mL)	IC50 ([1]; vero): 127 µM
CCOC(=O)c1ccc(COc2cc(C(F)(F)F)nc3c(C(F)(F)F)cccc23)cc1	> 128 µM	> 128 µM		
FC(F)(F)c1cc(OCc2nnn[nH]2)c2cccc(C(F)(F)F)c2n1		> 128 µM		
CCOC(=O)c1cc(COc2cc(C(F)(F)F)nc3c(F)ccc(F)c23)on1		41.2 µM (≈ 16.6 µg/mL)	52.8 µM (≈ 21.2 µg/mL)	
CCOC(=O)c1cc(COc2cc(C(F)(F)F)nc3c(F)cc(F)cc23)on1		14.6 µM (≈ 5.87 µg/mL)		
CCOC(=O)c1cc(COc2cc(C(F)(F)F)nc3cc(C(F)(F)F)cc(C(F)(F)F)c23)on1	> 128 µM	0.77 µM (≈ 0.387 µg/mL)	10 µM (≈ 5.02 µg/mL)	
CCOC(=O)c1cc(Cn2ccc(=O)c3ccc(C(F)(F)F)cc32)on1		> 128 µM		
CCOC(=O)C1=NOC(COc2cc(C(F)(F)F)nc3c(C(F)(F)F)cccc23)C1 (configuration not stated)	> 128 µM	22.2 µM (≈ 9.69 µg/mL)		
NNC(=O)c1ccncc1 [ISONIAZID]	> 128 µM	0.5 µM (≈ 0.0686 µg/mL)	> 128 µM	
CCOC(=O)c1ccc(COc2cc(C(F)(F)F)nc3c(C(F)(F)F)cccc23)o1	118 µM	> 128 µM		
OC(c1cc(C(F)(F)F)nc2c(C(F)(F)F)cccc12)C1CCCCN1 (configuration not stated) [MEFLOQUINE]				MIC [4]: 13 µM (≈ 4.92 µg/mL)
CCOC(=O)c1cc(COc2cc(C(F)(F)F)nc3c(Cl)cccc23)on1		62.9 µM (≈ 25.2 µg/mL)	49.3 µM (≈ 19.8 µg/mL)	
CCOC(=O)c1cc(COc2ccnc3cc(C(F)(F)F)ccc23)on1		3.3 µM (≈ 1.21 µg/mL)	81.9 µM (≈ 30 µg/mL)	Ratio [5]: 25
CCOC(=O)c1cc(COc2cc(C(F)(F)F)nc3cc(C(F)(F)F)ccc23)on1	> 128 µM	1.3 µM (≈ 0.565 µg/mL)		
CCOC(=O)c1cc(-c2cccc(Oc3cc(C(F)(F)F)nc4ccccc34)c2)on1	> 128 µM	0.95 µM (≈ 0.407 µg/mL)	3.7 µM (≈ 1.58 µg/mL)	
CCOC(=O)c1cc(COc2cc(C(F)(F)F)nc3c(F)cccc23)on1	> 128 µM	11.3 µM (≈ 4.34 µg/mL)	39 µM (≈ 15 µg/mL)	
CCOC(=O)c1cccc(COc2cc(C(F)(F)F)nc3c(C(F)(F)F)cccc23)n1		> 128 µM		
CCC(=O)c1cc(COc2cc(C(F)(F)F)nc3c(C(F)(F)F)cccc23)on1	64.9 µM	27.4 µM (≈ 11.5 µg/mL)		

Compound	IC50 [1, 8]	MIC [2]	MIC [3]	other results
CCOC(=O)c1cc(COc2cc(C(F)(F)F)nc3c(C(F)(F)F)cc(OC)cc23)on1	> 128 µM	66.1 µM (≈ 30.7 µg/mL)		
CCOC(=O)c1cc(COc2cc(C(F)(F)F)nc3c(C)cccc23)on1	> 128 µM	1.8 µM (≈ 0.685 µg/mL)	10.4 µM (≈ 3.96 µg/mL)	
CCOC(=O)c1cc(COc2ccnc3cc(Cl)ccc23)on1	> 128 µM	3.8 µM (≈ 1.26 µg/mL)	99.7 µM (≈ 33.2 µg/mL)	Ratio [5]: 25
O=[N+]([O-])c1ccc(COc2cc(C(F)(F)F)nc3c(C(F)(F)F)cccc23)o1	15.4 µM	6.3 µM (≈ 2.56 µg/mL)		
CCOC(=O)c1nc(COc2cc(C(F)(F)F)nc3c(C(F)(F)F)cccc23)cs1	> 128 µM	16.5 µM (≈ 7.43 µg/mL)		
CCOC(=O)c1cc(CCOc2cc(C(F)(F)F)nc3c(C(F)(F)F)cccc23)on1	> 128 µM	3.4 µM (≈ 1.52 µg/mL)	9.9 µM (≈ 4.44 µg/mL)	
CCOC(=O)c1coc(COc2cc(C(F)(F)F)nc3c(C(F)(F)F)cccc23)n1		> 128 µM		
CCOC(=O)c1cc(COc2ccnc3ccccc23)on1	> 128 µM	25.1 µM (≈ 7.49 µg/mL)	13.2 µM (≈ 3.94 µg/mL)	
CCOC(=O)c1cc(COc2cc(C(F)(F)F)nc3c(OC(F)(F)F)cccc23)on1	> 128 µM	2.6 µM (≈ 1.17 µg/mL)	7 µM (≈ 3.15 µg/mL)	
CCOC(=O)c1cc(COc2cc(C(F)(F)F)nc3cc(Cl)cc(Cl)c23)on1	> 128 µM	1.9 µM (≈ 0.827 µg/mL)	3.7 µM (≈ 1.61 µg/mL)	
CCOC(=O)c1cc(COc2cc(C(F)(F)F)nc3ccccc23)on1	> 128 µM	3.2 µM (≈ 1.17 µg/mL)	25.1 µM (≈ 9.19 µg/mL)	
CCOC(=O)c1cc(COc2cc(C(F)(F)F)nc3c(C(F)(F)F)cccc23)on1	> 128 µM	0.9 µM (≈ 0.391 µg/mL)	12.2 µM (≈ 5.3 µg/mL)	MIC [6]: 12.2 µM (≈ 5.3 µg/mL); MIC [7]: 0.9 µM (≈ 0.391 µg/mL)
CCOC(=O)c1cc(COc2cc(C(F)(F)F)nc3c(C(F)(F)F)cccc23)no1	> 128 µM	3.6 µM (≈ 1.56 µg/mL)		
CCOC(=O)c1cc(COc2cc(C(=O)OCC)nc3ccccc23)on1	> 128 µM	7.9 µM (≈ 2.93 µg/mL)	15.7 µM (≈ 5.81 µg/mL)	
CCOC(=O)c1cc(COc2cc(C(F)(F)F)nc3cccc(C(F)(F)F)c23)on1	> 128 µM	3.8 µM (≈ 1.65 µg/mL)		
CN[C@@H]1[C@H](O[C@H]2[C@H](O[C@H]3[C@H](O)[C@@H](O)[C@H](N=C(N)N)[C@@H](O)[C@@H]3N=C(N)N)O[C@@H](C)[C@]2(O)C=O)O[C@@H](CO)[C@H](O)[C@H]1O [STREPTOMYCIN]		0.3 µM (≈ 0.174 µg/mL)		
CCOC(=O)c1cc(COc2ccnc3c(C(F)(F)F)cccc23)on1	> 128 µM	10.6 µM (≈ 3.88 µg/mL)	56.6 µM (≈ 20.7 µg/mL)	
CCOC(=O)c1cc(COc2cc(C(F)(F)F)nc3ccc(C(F)(F)F)cc23)on1	> 128 µM	3.7 µM (≈ 1.61 µg/mL)	7.6 µM (≈ 3.3 µg/mL)	Ratio [5]: 2
